This note sets out measurements from ChEMBL document CHEMBL1138867, “Design, synthesis, potency, and cytoselectivity of anticancer agents derived by parallel synthesis from alpha-aminosuberic acid” (J Med Chem, 2006).

Active and inactive are the calls of the source. The calls are words filed in the database; no cut-off is given here.

In experiment [1] the test system is A549. Nature of the experiment: Induction of p21 expression in human A549 cells after 24 hrs. The format is functional, cell-based. The gist of the method:
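A549 cells were treated 24 h with 0.05, 0.5 or 5 µg/mL compound or vehicle. Lysates were made by sonication in 1% SDS/20% glycerol/10 mM Tris pH 7.4 buffer, and protein was quantified by BCA. Then 30 µg was run on 15% SDS-PAGE and immunoblotted for p21WAF1/Cip1 (1:1000), with GAPD (1:10 000) as reference, using chemiluminescence detection.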

Experiment [2] deals with NFF. Nature of the experiment: Antiproliferative activity against human NFF cells. Format: functional, cell-based. In outline:
(§1)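 Cells cultured in RPMI 1640 with 10% heat-inactivated FCS, 3 mM HEPES, 5% CO2, 37 °C; NFF are primary neonatal foreskin fibroblasts. Cells were seeded at 5 × 10^3/well and left to adhere overnight. They were exposed to compound for 24 h, then the medium was replaced and cells grown a further 72 h. Survival was read by SRB staining at 564 nm, giving IC50.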

Experiment [3] concerns MM96L. Put plainly: Antiproliferative activity against human MM96L cells. Format: functional, cell-based. The gist of the method:
as §1

For experiment [4], the system named is SK-MEL-28. Put plainly: Antiproliferative activity against human SK-Mel-28 cells. The format is functional, cell-based. In outline:
as §1

Experiment [5] has as its system A549. Put plainly: Antiproliferative activity against human A549 cells. Format: functional, cell-based. In outline:
as §1

Experiment [6] relates to DU-145. Nature of the experiment: Antiproliferative activity against human DU145 cells. The format is functional, cell-based. The gist of the method:
as §1

The subject of experiment [7] is HOP-62. Nature of the experiment: Antiproliferative activity against human HOP62 cells. The format is functional, cell-based. The gist of the method:
as §1

Experiment [8] concerns HT-29. Put plainly: Antiproliferative activity against human HT29 cells. Format: functional, cell-based. In outline: as §1
Experiment [9] relates to MCF7. Nature of the experiment: Antiproliferative activity against human MCF7 cells. The format is functional, cell-based. In outline:
as §1

The subject of experiment [10] is SK-MEL-5. Put plainly: Antiproliferative activity against human SK-Mel-5 cells. The format is functional, cell-based. In outline:
as §1

The nature of experiment [11]: Antiproliferative activity against human H520 cells. The following applies: NCI-H520. Format: functional, cell-based. In outline:
as §1

In experiment [12] the test system is T47D. Nature of the experiment: Antiproliferative activity against human T-47D cells. Format: functional, cell-based. The gist of the method: as §1
The subject of experiment [13] is C180-13S. Nature of the experiment: Antiproliferative activity against human C180-13S cells. Format: functional, cell-based. In outline: as §1
Experiment [14] is described as follows: Antiproliferative activity against human JAM cells. The format is functional, cell-based. In outline: as §1
The test system of experiment [15] is PC-3. Nature of the experiment: Antiproliferative activity against human PC3 cells. Format: functional, cell-based. In outline:
as §1

In experiment [16] the test system is COLO 205. Nature of the experiment: Antiproliferative activity against human Colo205 cells. Format: functional, cell-based. In outline: as §1
The test system of experiment [17] is A549 (Homo sapiens). Nature of the experiment: Induction of p21 expression in human A549 cells.
The subject of experiment [18] is MM96L. Put plainly: Induction of histone H4 acetylation in human MM96L cells. The format is functional, cell-based. In outline: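 MM96L melanoma cells were exposed for 8 h to 0.05, 0.5 or 5 µg/mL compound, with DMSO vehicle and untreated controls. Histones were extracted and resolved by TAU gel electrophoresis to separate non-, mono-, di-, tri- and tetra-acetylated histone H4.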

Experiment [19] can be described thus: Antiproliferative activity against human MM229 cells. Format: functional, cell-based. In outline:
as §1

A short description of experiment [20]: Antiproliferative activity against human MM329 cells. Format: functional, cell-based. In outline:
as §1

Experiment [21] is described as follows: Antiproliferative activity against human MM470 cells. Format: functional, cell-based. In outline:
as §1

Experiment [22] is described as follows: Antiproliferative activity against human MM604 cells. Format: functional, cell-based. In outline:
as §1

The nature of experiment [23]: Antiproliferative activity against human Mel RM cells. Format: functional, cell-based. In outline:
as §1

Experiment [24] is described as follows: Antiproliferative activity against human Mel FH cells. The format is functional, cell-based. In outline: as §1
Experiment [25] deals with DO4. Nature of the experiment: Antiproliferative activity against human DO4 cells. The format is functional, cell-based. In outline: as §1
Experiment [26] in a line: Antiproliferative activity against human D14 cells. Format: functional, cell-based. In outline: as §1
The nature of experiment [27]: Antiproliferative activity against human D11 cells. The format is functional, cell-based. The gist of the method:
as §1

The nature of experiment [28]: Antiproliferative activity against human D17 cells. Format: functional, cell-based. The gist of the method: as §1
Experiment [29] in a line: Antiproliferative activity against human LSP M2 cells. The format is functional, cell-based. In outline: as §1
Experiment [30] in a line: Antiproliferative activity against human AF6 cells. Format: functional, cell-based. The gist of the method:
as §1

Experiment [31] is described as follows: Antiproliferative activity against human AO7 RM cells. The format is functional, cell-based. In outline:
as §1

The subject of experiment [32] is A2058. Put plainly: Antiproliferative activity against human A2058 cells. Format: functional, cell-based. In outline:
as §1

Experiment [33] deals with HeLa. Nature of the experiment: Antiproliferative activity against human HeLa cells. Format: functional, cell-based. In outline: as §1
Experiment [34] deals with NFF. Nature of the experiment: Selectivity index, IC50 for MM229 over IC50 for NFF cells. The format is functional, Homo sapiens. The gist of the method: (§2)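 Selectivity index: IC50 for normal neonatal foreskin fibroblasts (NFF) relative to IC50 for each cancer line, both from the same survival assay. Cells grown in RPMI 1640 with 10% heat-inactivated FCS at 37 °C and 5% CO2, plated at 5 × 10^3 cells/well and left to adhere overnight. Compound exposure 24 h, then removed and cells regrown 72 h in fresh medium. Fixed with methylated spirits, stained with sulforhodamine B, read at 564 nm.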

The subject of experiment [35] is NFF. Put plainly: Selectivity index, IC50 for MM329 over IC50 for NFF cells. Format: functional, Homo sapiens. The gist of the method:
as §2

The subject of experiment [36] is NFF. Nature of the experiment: Selectivity index, IC50 for MM470 over IC50 for NFF cells. Format: functional, Homo sapiens. The gist of the method: as §2
The subject of experiment [37] is NFF. Nature of the experiment: Selectivity index, IC50 for MM604 over IC50 for NFF cells. Format: functional, Homo sapiens. The gist of the method: as §2
Experiment [38] concerns NFF. Nature of the experiment: Selectivity index, IC50 for Mel RM over IC50 for NFF cells. The format is functional, Homo sapiens. The gist of the method: as §2
Experiment [39] has as its system NFF. Put plainly: Selectivity index, IC50 for Mel FH over IC50 for NFF cells. The format is functional, Homo sapiens. The gist of the method: as §2
Experiment [40] has as its system NFF. Nature of the experiment: Selectivity index, IC50 for DO4 over IC50 for NFF cells. The format is functional, Homo sapiens.
Experiment [41] concerns NFF. Nature of the experiment: Selectivity index, IC50 for D14 over IC50 for NFF cells. Format: functional, Homo sapiens.
The subject of experiment [42] is NFF. Put plainly: Selectivity index, IC50 for D11 over IC50 for NFF cells. Format: functional, Homo sapiens.
For experiment [43], the system named is NFF. Nature of the experiment: Selectivity index, IC50 for D17 over IC50 for NFF cells. The format is functional, Homo sapiens.
Experiment [44] has as its system NFF. Nature of the experiment: Selectivity index, IC50 for LSP M2 over IC50 for NFF cells. Format: functional, Homo sapiens. The gist of the method:
as §2

Experiment [45] relates to NFF. Put plainly: Selectivity index, IC50 for AF6 over IC50 for NFF cells. The format is functional, Homo sapiens.
Experiment [46] concerns NFF. Nature of the experiment: Selectivity index, IC50 for AO7 RM over IC50 for NFF cells. Format: functional, Homo sapiens.
The test system of experiment [47] is NFF. Put plainly: Selectivity index, IC50 for A2058 over IC50 for NFF cells. Format: functional, Homo sapiens.
Experiment [48] concerns NFF. Put plainly: Selectivity index, IC50 for HeLa over IC50 for NFF cells. Format: functional, Homo sapiens.
Experiment [49] relates to MM96L. Nature of the experiment: Effect on cell morphology in human MM96L cells at 3 ug/mL after 24 hrs. The format is functional, cell-based.

On to `O=C(CCCCC[C@H](NC(=O)c1cc2ccccc2[nH]1)C(=O)Nc1cccc2cccnc12)NO`, for which the outcome in experiment [1] and in [17] was Active. In addition, the half-inhibitory concentration (IC50) in experiment [2] is 337 nM; in experiment [3], 21 nM; in experiment [4] it was 33 nM; in experiment [5] it was 69 nM; in experiment [6] it was 22 nM; in [7] it was 63 nM. Further, the half-maximal inhibitory concentration (IC50) stood at 79 nM in experiment [8]; 19 nM in [9]; 18 nM in experiment [10]; 26 nM in experiment [11]; 19 nM in [12]; 20 nM in [13]. For the same compound, the IC50 turned out to be 48 nM in [14], 148 nM in [15] and 102 nM in [16].

As to `CN(C)c1ccc(C(=O)NC(CCCCCC(=O)NO)C(=O)NCc2ccccc2)cc1` (centres undefined), the Activity entry in experiment [18] was “Dose-dependent effect”. Further, the IC50 in [2] came to 870 nM; in experiment [3] it was 130 nM; in [19], 600 nM; in [20], 60 nM; in [21] it was 90 nM; in experiment [22], 10 nM. In addition, the concentration for half-maximal inhibition (IC50) in experiment [23] came out at 950 nM; in experiment [24], 80 nM; in experiment [4] it was 60 nM; in experiment [25], 120 nM; in experiment [26], 260 nM; in [27] it was 300 nM. In addition, the concentration for half-maximal inhibition (IC50) in experiment [28] is 60 nM; in experiment [29] it was 450 nM; in experiment [30] it was 300 nM; in experiment [31], 180 nM; in experiment [32] it was 100 nM; in experiment [33], 90 nM. The “Ratio IC50” value is 1.5 in [34]; 14.5 in [35]; 9.7 in experiment [36]; 87 in [37]; 0.9 in experiment [38]; 10.9 in experiment [39]. Besides, the “Ratio IC50” value in experiment [40] is given as 7.3; in experiment [41], 3.3; in experiment [42], 2.9; in [43], 14.5; in [44] it was 1.9; in experiment [45], 2.9. The entries for the “Ratio IC50” value in [46], in experiment [47] and in [48] were 4.8, 8.7 and 9.7, respectively.

For `CN(C)c1ccc(C(=O)N[C@@H](CCCCCC(=O)NO)C(=O)NCc2ccccc2)cc1`, in experiment [49], the outcome was Active. Also, the IC50 worked out at 12000 nM in experiment [2] and 1600 nM in [3].

Usually IC50 stands for the concentration at which inhibition is half-maximal.
